Measurements gathered from unrelated publications.
Lines come from different studies, so protocols differ.
Cell line: HeLa
Effect on: cell growth or viability

| Compound | method | time | IC50 |
| --- | --- | --- | --- |
| COc1ccc(CNC(=O)Cn2cc(COc3ncnc4[nH]cnc34)nn2)cc1 | MTT |  | 29.6 µM |
| COc1cc(C(=O)C[n+]2cn(CCC(C)C)c3ccccc32)c(OC)c2ccccc12 | MTT | 24 h | 17 µM |
| COc1cc([C@@H]2c3cc4c(cc3[C@@H](O[C@@H]3O[C@@H]5CO[C@@H](C)O[C@H]5[C@H](O)[C@H]3O)[C@H]3COC(=O)[C@H]23)OCO4)cc(OC)c1O | MTT | 48 h | 3.9 µM |
| CN1CCc2c(c3ccccc3n2Cc2ccc(C(=O)NO)cc2)C1 | CCK-8 | 48 h | 17.6 µM |
| C=C[C@]1(C)C=C2CC[C@H]3C(C)(C)CCC[C@]3(C)[C@H]2CC1 | MTT | 75 h | 130 µM |
| O=Cc1cccc(NC(=O)Cn2cc(COc3ncnc4[nH]cnc34)nn2)c1 | MTT |  | 22.1 µM |
| COc1cccc(Nc2nc(-c3ccncc3)nc3c2CNCC3)c1 | MTT |  | 23.2 µM |
| CC(C)CCOc1cc(C[n+]2c(-c3ccccc3)n(CCC(C)C)c3ccccc32)c(OCCC(C)C)c2ccccc12 | MTT | 24 h | 7.3 µM |
| COc1cccc2c1C(=O)c1c(O)c3c(c(O)c1C2=O)C[C@@](O)(C(=O)CO)C[C@@H]3O[C@H]1C[C@H](N)[C@H](O)[C@H](C)O1 | MTT |  | 6.89 µM |
| CCCNC(=S)N/N=C/c1cccc2cc3ccccc3nc12 | MTT | 48 h | 36.2 µM |
| CCC(=CCc1c(O)cc2c(c1O)C(=O)CC(c1ccc(O)cc1)O2)CC (stereo in doubt) | MTT | 48 h | 19.1 µM |
| CSc1ccccc1-c1ccc(C(N)=O)c2[nH]c3c(c12)CC(N)CC3 (stereo not drawn) |  |  | 0.21 µM |
| S=C(N/N=C/c1cccc2cc3ccccc3nc12)Nc1ccccc1 | MTT | 48 h | 28.3 µM |
| CN1C(=O)C(=O)c2cc3c(c4c2c1cc1ccccc14)OCO3 | MTT | 75 h | 56.9 µM |
| CN(C)c1ccc(Nc2nc(-c3ccncc3)nc3c2CC(N)CC3)cc1 (stereo not drawn) | MTT |  | 38.2 µM |
| Cc1cc2c(cc1C)[n+](Cc1cc(OCCC(C)C)c3ccccc3c1OCCC(C)C)cn2CCC(C)C | MTT | 24 h | 8.9 µM |
| CSc1ccccc1-c1cc(C(N)=O)c2[nH]c3c(c2c1)CC(N)CC3 (stereo not drawn) |  |  | 1.46 µM |
| CC(C)CCOc1cc(C[n+]2cn(CCC(C)C)c3cc(-c4ccccc4)c(-c4ccccc4)cc32)c(OCCC(C)C)c2ccccc12 | MTT | 24 h | 11.2 µM |
| CCC(=CCc1c(O)cc2c(c1O)C(=O)C[C@H](c1ccccc1O)O2)CC | MTT |  | 37.4 µM |
| COC(C)c1n(CCC(C)C)c2ccccc2[n+]1Cc1cc(OCCC(C)C)c2ccccc2c1OCCC(C)C (stereo not drawn) | MTT | 24 h | 5.7 µM |
| O=[N+]([O-])c1ccc(NC(=S)N/N=C/c2cccc3cc4ccccc4nc23)cc1 | MTT | 48 h | 7.5 µM |
| CCCCCCCCOc1cc(C(=O)C[n+]2cn(CCC(C)C)c3ccccc32)c(OCCCCCCCC)c2ccccc12 | MTT | 24 h | 14.3 µM |
| CNc1cccc(Nc2nc(-c3ccncc3)nc3c2CNCC3)c1 | MTT |  | > 100 µM |
| CC(C)CCOc1cc(C[n+]2c(C(C)C)n(CCC(C)C)c3ccccc32)c(OCCC(C)C)c2ccccc12 | MTT | 24 h | 6.8 µM |
| COc1cccc2c1C(=O)c1c(O)c3c(c(O)c1C2=O)C[C@@](O)(C(=O)CO)C[C@@H]3O[C@H]1C[C@H](N)[C@H](O)[C@H](C)O1 | MTT | 48 h | 0.51 µM |
| CC(C)CCOc1cc(C[n+]2c(CO)n(CCC(C)C)c3ccccc32)c(OCCC(C)C)c2ccccc12 | MTT | 24 h | 11.8 µM |
| CN(C)C(=S)[N-]N=C(c1ccccn1)c1ccccn1.[O]=[V+]=[O] | MTT | 48 h | 42.9 µM |
